Measurements published in ChEMBL document CHEMBL4118021, “Studies of TAK1-centered polypharmacology with novel covalent TAK1 inhibitors” (Bioorg Med Chem, 2017).
The source made the active and inactive calls. No cut-off for these calls is given here.

Assays:
[1] = target: AP2-associated protein kinase 1 (Homo sapiens) (UniProt Q2M2I8); assay: Binding affinity to AAK1 in human NCI-H23 cells at 1 uM by mass spectrometry based pull down assay; format: cell-based
Procedure, shortened: (§1)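 NCI-H23 or NCI-H358 cells were grown and lysed. Lysates were incubated overnight at 4 °C with 1 μM biotinylated covalent probe or DMSO, then pulled down on streptavidin beads. Proteins were run on polyacrylamide gels and stained with Coomassie. Bands were excised, digested and identified by mass spectrometry.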

[2] = target: T1, 80S Ribosome (Homo sapiens) (UniProt P08865+P42677+P62753+P15880+P23396+P61247+P62701+P22090+P46782+P62081+P62241+P46781+P46783+P62280+P25398+P62277+P62263+P62841+P62244+P62249+P08708+P62269+P39019+P60866+P63220+P62266+P62847+P62851+P62854+P62979+P62857+P62273+P62861+P39023+P36578+P46777+Q02878+P18124+P62424+P62917+P32969+P27635+P62906+P62913+P30050+P26373+P40429+P50914+P61313+P18621+Q07020+Q02543+P84098+P46778+P35268+P62829+P62750+P83731+P61254+P61353+P46776+P46779+P47914+P62888+P62899+P62910+P49207+P42766+P18077+Q9Y3U8+P83881+P61927+P61513+P63173+P62891+P62945+P05388+P05386); assay: Binding affinity to RPS12 in human NCI-H23 cells at 1 uM by mass spectrometry based pull down assay; format: cell-based
[3] = target: T1, 80S Ribosome (Homo sapiens); assay: Binding affinity to RPL28 in human NCI-H23 cells at 1 uM by mass spectrometry based pull down assay; format: cell-based
[4] = target: Actin-related protein 2 (Homo sapiens) (UniProt P61160); assay: Binding affinity to ACTR2 in human NCI-H23 cells at 1 uM by mass spectrometry based pull down assay; format: cell-based; procedure, shortened: as §1
[5] = target: Acidic leucine-rich nuclear phosphoprotein 32 family member A (Homo sapiens) (UniProt P39687); assay: Binding affinity to ANP32A in human NCI-H358 cells at 1 uM by mass spectrometry based pull down assay; format: cell-based
Chain of Acidic leucine-rich nuclear phosphoprotein 32 family member A (Homo sapiens) (P39687 whole entry): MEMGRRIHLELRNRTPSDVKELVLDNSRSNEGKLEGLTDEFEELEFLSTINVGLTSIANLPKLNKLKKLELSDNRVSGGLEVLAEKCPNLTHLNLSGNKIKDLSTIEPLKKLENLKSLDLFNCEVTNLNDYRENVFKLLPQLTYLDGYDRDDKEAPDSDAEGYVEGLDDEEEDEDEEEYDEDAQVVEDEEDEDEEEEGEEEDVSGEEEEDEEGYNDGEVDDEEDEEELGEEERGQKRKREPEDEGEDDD

[6] = target: Delta-1-pyrroline-5-carboxylate synthase (Homo sapiens) (UniProt P54886); assay: Binding affinity to ALDH18A1 in human NCI-H23 cells at 1 uM by mass spectrometry based pull down assay; format: cell-based; procedure, shortened: as §1
[7] = target: T2, Mitogen-activated protein kinase kinase kinase 7 (Homo sapiens) (UniProt O43318); conditions: 0.6 uM
T2 sequence (whole entry): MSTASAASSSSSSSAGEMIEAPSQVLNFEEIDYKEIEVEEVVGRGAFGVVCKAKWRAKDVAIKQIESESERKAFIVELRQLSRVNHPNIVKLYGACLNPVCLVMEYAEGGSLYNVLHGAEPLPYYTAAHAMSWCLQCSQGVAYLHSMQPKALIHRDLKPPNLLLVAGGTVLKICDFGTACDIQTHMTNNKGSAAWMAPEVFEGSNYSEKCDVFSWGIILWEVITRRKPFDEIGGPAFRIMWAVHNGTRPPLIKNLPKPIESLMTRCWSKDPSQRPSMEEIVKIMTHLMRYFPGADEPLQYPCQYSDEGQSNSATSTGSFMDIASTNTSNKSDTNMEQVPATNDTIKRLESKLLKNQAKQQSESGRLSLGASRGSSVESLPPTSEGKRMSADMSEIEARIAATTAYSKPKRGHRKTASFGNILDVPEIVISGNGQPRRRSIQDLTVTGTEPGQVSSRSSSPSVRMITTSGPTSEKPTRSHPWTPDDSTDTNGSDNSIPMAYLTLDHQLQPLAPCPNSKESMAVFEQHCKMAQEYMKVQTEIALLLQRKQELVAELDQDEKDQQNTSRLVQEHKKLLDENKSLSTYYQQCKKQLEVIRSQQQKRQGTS

BaF3 = assay: Antiproliferative activity against mouse BA/F3 cells harboring KRAS G12D mutant after 72 hrs in presence of IL-3 by CellTiter-Glo assay; format: functional, cell-based; conditions: BaF3, 72 h
[8] = target: Serine/threonine-protein kinase A-Raf (Homo sapiens) (UniProt P10398); assay: Inhibition of ARAF in human SKCO1 cells at 1 uM after 4 hrs using biotin labeled DLKSNNIFLHEGLTVK probe by mass-spectrometric analysis relative to control; format: cell-based
Chain of Serine/threonine-protein kinase A-Raf (Homo sapiens) (P10398 whole entry): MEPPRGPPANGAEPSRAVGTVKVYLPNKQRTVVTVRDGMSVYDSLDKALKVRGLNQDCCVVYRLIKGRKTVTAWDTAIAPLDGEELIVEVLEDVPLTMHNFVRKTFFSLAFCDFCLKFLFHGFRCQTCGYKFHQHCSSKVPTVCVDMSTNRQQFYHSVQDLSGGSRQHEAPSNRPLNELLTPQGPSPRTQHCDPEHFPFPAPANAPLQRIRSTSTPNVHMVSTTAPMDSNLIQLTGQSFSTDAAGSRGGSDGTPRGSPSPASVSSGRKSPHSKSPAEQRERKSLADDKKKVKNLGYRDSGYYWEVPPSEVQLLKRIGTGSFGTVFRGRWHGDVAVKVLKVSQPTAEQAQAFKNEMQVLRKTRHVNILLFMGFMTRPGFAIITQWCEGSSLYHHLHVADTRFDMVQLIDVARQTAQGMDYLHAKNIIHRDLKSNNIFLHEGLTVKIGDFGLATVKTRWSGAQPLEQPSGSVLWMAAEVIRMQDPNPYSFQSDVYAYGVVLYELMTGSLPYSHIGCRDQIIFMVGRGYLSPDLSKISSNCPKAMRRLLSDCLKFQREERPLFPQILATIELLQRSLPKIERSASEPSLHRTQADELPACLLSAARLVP

[9] = target: T3, Dual specificity mitogen-activated protein kinase kinase 4 (Homo sapiens) (UniProt P45985); assay: Inhibition of MAP2K4 in human SKCO1 cells at 1 uM after 4 hrs using biotin labeled DIKPSNILLDR probe by mass-spectrometric analysis relative to control; format: cell-based
T3 sequence (whole entry): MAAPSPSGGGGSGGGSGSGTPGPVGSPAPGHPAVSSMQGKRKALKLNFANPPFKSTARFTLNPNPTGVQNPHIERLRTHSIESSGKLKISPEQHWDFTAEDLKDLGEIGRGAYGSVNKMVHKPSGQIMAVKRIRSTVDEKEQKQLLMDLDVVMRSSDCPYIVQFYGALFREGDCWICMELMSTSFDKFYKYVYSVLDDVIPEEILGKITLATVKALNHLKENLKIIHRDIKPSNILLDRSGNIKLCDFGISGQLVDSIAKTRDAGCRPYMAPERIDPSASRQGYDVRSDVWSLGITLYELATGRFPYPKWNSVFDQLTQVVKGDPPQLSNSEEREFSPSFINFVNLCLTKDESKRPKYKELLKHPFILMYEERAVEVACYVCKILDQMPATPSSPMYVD

NCI-H23 = assay: Antiproliferative activity against human NCI-H23 cells harboring KRAS G12C mutant after 72 hrs by CellTiter-Glo assay; format: functional, cell-based
Procedure, shortened: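 NCI-H23 or NCI-H358 cells seeded at 2000 cells/well and grown 48 h before drug. Varying doses were added and cells incubated 72 h. Viability was read as CellTiter-Glo luminescence, and growth-inhibition IC50 was calculated from dose-response curves.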

[10] = target: Receptor tyrosine-protein kinase erbB-2 (Homo sapiens) (UniProt P04626); assay: Inhibition of HER2/ErbB2 in human SKCO1 cells at 1 uM after 4 hrs using biotin labeled GIWIPDGENVKIPVAIKVLR probe by mass-spectrometric analysis relative to control; format: cell-based
Chain of Receptor tyrosine-protein kinase erbB-2 (Homo sapiens) (P04626 whole entry): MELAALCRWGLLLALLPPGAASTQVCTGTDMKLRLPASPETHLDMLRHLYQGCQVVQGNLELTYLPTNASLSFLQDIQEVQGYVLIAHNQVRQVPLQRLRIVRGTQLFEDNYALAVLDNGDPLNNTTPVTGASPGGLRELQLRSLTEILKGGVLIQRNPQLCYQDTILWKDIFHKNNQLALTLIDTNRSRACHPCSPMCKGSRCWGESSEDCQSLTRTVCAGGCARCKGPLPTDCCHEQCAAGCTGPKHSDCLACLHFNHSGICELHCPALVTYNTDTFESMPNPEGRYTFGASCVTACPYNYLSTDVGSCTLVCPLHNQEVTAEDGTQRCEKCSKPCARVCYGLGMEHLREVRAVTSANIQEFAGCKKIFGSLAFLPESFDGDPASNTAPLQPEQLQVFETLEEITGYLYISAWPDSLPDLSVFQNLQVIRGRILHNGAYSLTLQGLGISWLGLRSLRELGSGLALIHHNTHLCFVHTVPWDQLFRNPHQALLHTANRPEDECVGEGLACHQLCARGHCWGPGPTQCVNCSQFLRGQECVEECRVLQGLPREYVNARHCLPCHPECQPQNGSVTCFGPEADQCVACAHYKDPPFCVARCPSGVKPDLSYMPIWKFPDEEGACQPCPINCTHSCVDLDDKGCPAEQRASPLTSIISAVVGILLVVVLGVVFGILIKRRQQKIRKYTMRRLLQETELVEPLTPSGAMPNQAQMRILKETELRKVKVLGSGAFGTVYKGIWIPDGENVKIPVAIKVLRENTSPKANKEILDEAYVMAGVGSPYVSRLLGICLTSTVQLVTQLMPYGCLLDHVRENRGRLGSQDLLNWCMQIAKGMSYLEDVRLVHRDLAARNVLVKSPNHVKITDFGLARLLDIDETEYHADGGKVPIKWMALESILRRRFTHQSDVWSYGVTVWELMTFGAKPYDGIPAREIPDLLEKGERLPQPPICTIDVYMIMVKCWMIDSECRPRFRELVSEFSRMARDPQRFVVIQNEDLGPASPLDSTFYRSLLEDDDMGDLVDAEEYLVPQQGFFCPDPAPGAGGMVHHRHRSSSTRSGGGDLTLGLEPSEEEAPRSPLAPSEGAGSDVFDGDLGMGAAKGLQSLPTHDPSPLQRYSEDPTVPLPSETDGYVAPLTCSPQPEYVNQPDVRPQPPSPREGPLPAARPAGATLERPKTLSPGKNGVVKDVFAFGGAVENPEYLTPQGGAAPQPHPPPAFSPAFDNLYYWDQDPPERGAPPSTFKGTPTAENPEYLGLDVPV

[11] = target: Eukaryotic elongation factor 2 kinase (Homo sapiens) (UniProt O00418); assay: Inhibition of eEF2K in human SKCO1 cells at 1 uM after 4 hrs using biotin labeled YIKYNSNSGFVR probe by mass-spectrometric analysis relative to control; format: cell-based
Chain of Eukaryotic elongation factor 2 kinase (Homo sapiens) (O00418 whole entry, the tested form may be a part): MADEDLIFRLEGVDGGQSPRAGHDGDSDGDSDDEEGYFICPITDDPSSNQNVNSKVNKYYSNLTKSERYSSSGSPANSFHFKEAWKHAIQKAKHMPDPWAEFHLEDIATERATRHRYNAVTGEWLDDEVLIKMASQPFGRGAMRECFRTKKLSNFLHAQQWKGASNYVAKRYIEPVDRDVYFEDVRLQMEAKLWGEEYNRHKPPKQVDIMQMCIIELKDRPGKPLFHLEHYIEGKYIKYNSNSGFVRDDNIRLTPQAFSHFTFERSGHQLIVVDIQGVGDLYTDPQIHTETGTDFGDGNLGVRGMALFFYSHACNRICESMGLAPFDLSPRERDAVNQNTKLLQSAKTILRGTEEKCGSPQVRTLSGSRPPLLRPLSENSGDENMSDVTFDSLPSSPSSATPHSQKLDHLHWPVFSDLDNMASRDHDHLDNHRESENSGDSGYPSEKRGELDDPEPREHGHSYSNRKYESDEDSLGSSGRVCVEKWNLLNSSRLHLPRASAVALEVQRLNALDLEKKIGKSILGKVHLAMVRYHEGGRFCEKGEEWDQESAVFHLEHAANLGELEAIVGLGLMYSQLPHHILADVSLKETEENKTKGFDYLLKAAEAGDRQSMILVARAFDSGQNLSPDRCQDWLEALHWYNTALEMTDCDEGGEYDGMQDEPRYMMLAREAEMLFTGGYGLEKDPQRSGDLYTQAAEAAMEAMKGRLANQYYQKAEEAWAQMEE

[12] = target: Ribosomal protein S6 kinase alpha-1 (Homo sapiens) (UniProt Q15418); assay: Inhibition of RSK1 domain2 in human SKCO1 cells at 1 uM after 4 hrs using biotin labeled DLKPSNILYVDESGNPECLR probe by mass-spectrometric analysis relative to control; format: cell-based
Chain of Ribosomal protein S6 kinase alpha-1 (Homo sapiens) (Q15418 whole entry, the tested form may be a part): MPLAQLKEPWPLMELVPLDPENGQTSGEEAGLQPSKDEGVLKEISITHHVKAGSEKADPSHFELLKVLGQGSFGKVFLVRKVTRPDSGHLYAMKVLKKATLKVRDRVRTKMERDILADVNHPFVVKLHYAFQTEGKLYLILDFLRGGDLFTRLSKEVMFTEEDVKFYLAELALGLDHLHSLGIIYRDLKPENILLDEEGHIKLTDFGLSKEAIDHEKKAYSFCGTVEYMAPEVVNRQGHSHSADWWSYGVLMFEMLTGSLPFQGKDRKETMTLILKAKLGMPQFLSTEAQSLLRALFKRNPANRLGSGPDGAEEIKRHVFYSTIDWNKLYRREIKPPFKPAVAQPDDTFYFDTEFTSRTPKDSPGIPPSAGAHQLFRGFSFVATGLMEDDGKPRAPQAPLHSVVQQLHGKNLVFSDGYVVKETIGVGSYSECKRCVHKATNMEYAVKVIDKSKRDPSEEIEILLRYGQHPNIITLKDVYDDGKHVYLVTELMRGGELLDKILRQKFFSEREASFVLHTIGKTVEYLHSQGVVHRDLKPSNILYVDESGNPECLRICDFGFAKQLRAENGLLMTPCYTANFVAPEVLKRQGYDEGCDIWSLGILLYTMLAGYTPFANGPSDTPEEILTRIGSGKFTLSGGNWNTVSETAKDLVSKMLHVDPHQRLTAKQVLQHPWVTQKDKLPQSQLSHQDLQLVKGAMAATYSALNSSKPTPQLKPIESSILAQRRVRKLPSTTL

[13] = target: Mitogen-activated protein kinase 3 (Homo sapiens) (UniProt P27361); assay: Inhibition of Erk1 in human SKCO1 cells at 1 uM after 4 hrs using biotin labeled DLKPSNLLINTTCDLK probe by mass-spectrometric analysis relative to control; format: cell-based
Chain of Mitogen-activated protein kinase 3 (Homo sapiens) (P27361 whole entry): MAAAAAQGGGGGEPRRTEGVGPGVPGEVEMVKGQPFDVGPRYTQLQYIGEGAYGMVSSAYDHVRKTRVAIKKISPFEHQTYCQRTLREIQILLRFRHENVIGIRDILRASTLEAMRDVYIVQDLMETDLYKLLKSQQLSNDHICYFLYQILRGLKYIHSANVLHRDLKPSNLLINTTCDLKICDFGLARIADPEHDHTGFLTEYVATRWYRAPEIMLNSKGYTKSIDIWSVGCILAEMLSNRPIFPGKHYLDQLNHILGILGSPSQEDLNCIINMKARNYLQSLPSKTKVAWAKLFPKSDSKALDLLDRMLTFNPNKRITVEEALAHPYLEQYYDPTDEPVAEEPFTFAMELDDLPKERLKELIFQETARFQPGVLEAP

Chain of AP2-associated protein kinase 1 (Homo sapiens) (Q2M2I8 whole entry, looked up): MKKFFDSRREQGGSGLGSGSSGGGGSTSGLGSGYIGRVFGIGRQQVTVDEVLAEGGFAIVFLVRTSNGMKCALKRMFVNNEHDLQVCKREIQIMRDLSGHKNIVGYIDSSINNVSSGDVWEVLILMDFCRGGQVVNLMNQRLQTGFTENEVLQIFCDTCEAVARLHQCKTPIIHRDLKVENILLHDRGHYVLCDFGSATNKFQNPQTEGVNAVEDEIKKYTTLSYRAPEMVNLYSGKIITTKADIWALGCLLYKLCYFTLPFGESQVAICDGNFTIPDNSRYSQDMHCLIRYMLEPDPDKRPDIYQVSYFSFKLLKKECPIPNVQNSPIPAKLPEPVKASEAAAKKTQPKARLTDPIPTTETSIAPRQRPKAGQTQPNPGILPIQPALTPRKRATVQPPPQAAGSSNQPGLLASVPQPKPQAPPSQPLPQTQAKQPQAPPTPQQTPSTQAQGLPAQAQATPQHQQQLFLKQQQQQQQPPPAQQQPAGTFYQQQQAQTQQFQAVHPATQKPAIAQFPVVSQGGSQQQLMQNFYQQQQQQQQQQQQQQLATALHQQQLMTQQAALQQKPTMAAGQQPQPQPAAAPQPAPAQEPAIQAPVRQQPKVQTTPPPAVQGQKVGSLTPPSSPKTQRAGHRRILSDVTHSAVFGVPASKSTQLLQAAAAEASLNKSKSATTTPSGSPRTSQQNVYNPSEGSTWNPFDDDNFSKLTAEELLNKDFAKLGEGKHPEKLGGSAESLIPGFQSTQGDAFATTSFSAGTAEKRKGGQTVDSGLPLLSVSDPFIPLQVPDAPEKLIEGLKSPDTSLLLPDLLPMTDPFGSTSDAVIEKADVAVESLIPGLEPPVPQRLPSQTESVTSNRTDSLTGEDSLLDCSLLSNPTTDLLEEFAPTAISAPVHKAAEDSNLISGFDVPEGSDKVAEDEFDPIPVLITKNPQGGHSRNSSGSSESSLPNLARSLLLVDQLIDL

Row | SMILES | Activity [1] | Activity [2] | Activity [3] | Activity [4] | Activity [5] | Activity [6] | inhibition [7] | IC50 (BaF3) | inhibition [8] | inhibition [9] | IC50 (NCI-H23; NCI-H23, 72 h) | inhibition [10] | inhibition [11] | inhibition [12] | inhibition [13] | Activity (NCI-H23)
1 | C=CC(=O)Nc1ccccc1Nc1nc(Nc2ccc(N3CCN(CCOCCOCCOCCNC(=O)CCCC[C@@H]4SC[C@@H]5NC(=O)N[C@@H]54)CC3)cc2)ncc1Cl | Active | Active | Active | Active | Active | Active |  |  |  |  |  |  |  |  |  | 
2 | COc1cc(O)c2c(c1)/C=C/C[C@H](O)[C@H](O)C(=O)/C=C\C[C@H](C)OC2=O |  |  |  |  |  |  | Active | 12 nM | 85.5% | 26.2% | 1000 nM | 14.5% | -7.7% | 6.4% |  | 
3 | C=CC(=O)Nc1ccccc1Nc1nc(Nc2ccc(N3CCN(C)CC3)cc2)ncc1Cl |  |  |  |  |  |  | Active |  | 57% | 24.9% |  |  |  |  | 5.2% | Active
4 | C=CC(=O)Nc1ccccc1Oc1nc(Nc2cnn(CCOC)c2)ncc1Cl |  |  |  |  |  |  |  | 302 nM |  |  |  | -2.2% | 6.7% | 12.8% | 42.7% | 
